Data published in ChEMBL document CHEMBL1141861, “Synthesis and in vitro anti-hepatitis B and C virus activities of ring-expanded ('fat') nucleobase analogues containing the imidazo[4,5-e][1,3]diazepine-4,8-dione ring system” (Bioorg Med Chem Lett, 2005).

What was measured:
Huh-7 [1] = assay: Cytotoxicity against Huh7ET cell line containg HCV replicon at 10 uM assessed by measuring the beta-actin RNA level relative to control; format: functional, Homo sapiens
In short: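 Huh7 ET HCV replicon (luciferase reporter) cells treated at 10 µM in the same primary screen. Cellular β-actin RNA level is used to compute cytotoxicity, expressed as % of control.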

Huh-7 [2] = assay: Selectivity index (toxicity/antiviral activity); format: functional
In short: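 Huh7 ET HCV luciferase replicon cells, single 10 µM primary screen. Index is the ratio of β-actin RNA level (% control) to replicon-derived luciferase activity (% control).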

Hepatitis C virus = assay: Antiviral activity against HCV in Huh7 ETcell line at 10 uM assessed by measuring HCV-RNA-derived LUC activity relative to control; format: functional, Hepacivirus hominis
In short: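 Primary single-concentration screen (10 µM) in Huh7 ET cells carrying an HCV RNA replicon with a stable luciferase reporter. Replicon-derived luciferase activity serves as an indirect measure of HCV RNA and is expressed as % of control.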

HepG2 [3] = assay: Selectivity index (CC50/EC50) for inhibition of HBV replicative intermediate synthesis in human hepatoblastoma 2.2.15 cells; format: functional
In short: (§1)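 2.2.15 cells were dosed daily for nine days. CC50 is the neutral red uptake concentration causing a twofold reduction versus untreated cultures. EC50 is from blot hybridization of intracellular replicative intermediates or extracellular virion DNA, by linear regression. Index = CC50/EC50.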

Hepatitis B virus [4] = assay: Inhibition of synthesis of extracellular virion DNA release in cultured human hepatoblastoma 2.2.15 cells; format: functional, organism-based; conditions: HepG2 2.2.15
In short: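 Confluent 2.2.15 cells were dosed daily for nine days. Culture medium was collected daily, and extracellular virion HBV DNA was assayed on days 0, 3, 6 and 9 by blot hybridization using ³²P-labelled HBV-specific probes. EC50 and EC90 (50%/90% inhibition) came from linear regression on all treated cultures, with SD taken from the regression standard error.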

Hepatitis B virus [5] = assay: Inhibition of synthesis of intracellular HBV DNA replicative intermediates in cultured human hepatoblastoma 2.2.15 cells; format: functional, organism-based; conditions: HepG2 2.2.15
In short: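 2.2.15 cells were dosed daily for nine days and lysed 24 h after day 9. Intracellular HBV DNA replicative intermediates were measured by Southern/dot blot hybridization with ³²P-labelled HBV probes. EC50 and EC90 came from linear regression on combined treated-culture data, with SD from the regression standard error.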

HepG2 [6] = assay: Cytotoxicity against human hepatoblastoma 2.2.15 cells; format: functional
In short: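 Confluent HBV-producing 2.2.15 cells received compound daily for nine days. Cytotoxicity was read by neutral red dye uptake. CC50 is the concentration giving a twofold drop in uptake from the mean of untreated cultures.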

HepG2 [7] = assay: Selectivity index (CC50/EC50) for inhibition of HBV virion DNA synthesis in human hepatoblastoma 2.2.15 cells; format: functional; in short: as §1

Compound: COc1ccc(Cn2c(Br)nc3c(=O)nc(NCc4ccccc4)[nH]c(=O)c32)cc1
- Activity (Huh-7 [1]): 69%
- Selectivity index (Huh-7 [2]): 1.255
- Activity (Hepatitis C virus): 55%

Compound: COc1ccc(Cn2c(Br)nc3c(=O)nc(N)[nH]c(=O)c32)cc1
- Activity (Huh-7 [1]): 89%
- Selectivity index (Huh-7 [2]): 1.435
- Activity (Hepatitis C virus): 62%

Compound: NC(=O)c1ncn([C@@H]2O[C@H](CO)[C@@H](O)[C@H]2O)n1 [RIBAVIRIN]
- Activity (Huh-7 [1]): 12%
- Selectivity index (Huh-7 [2]): 0.42
- Activity (Hepatitis C virus): 89%

Compound: Nc1ccn([C@@H]2CS[C@H](CO)O2)c(=O)n1 [LAMIVUDINE]
- Selectivity index (HepG2 [3]): 8602
- EC90 (Hepatitis B virus [4]): 0.151 µM
- EC50 (Hepatitis B virus [5]): 0.251 µM
- EC90 (Hepatitis B virus [5]): 0.648 µM
- CC50 (HepG2 [6]): 2160 µM
- Selectivity index (HepG2 [7]): 44979

Compound: CCCCCCCCNc1nc(=O)c2c(nc(Br)n2COCc2ccccc2)c(=O)[nH]1
- Activity (Huh-7 [1]): 61%
- Selectivity index (Huh-7 [2]): 2.1
- Activity (Hepatitis C virus): 29%

Compound: CNc1nc(=O)c2c(nc(Br)n2Cc2ccc(OC)cc2)c(=O)[nH]1
- Activity (Huh-7 [1]): 48%
- Selectivity index (Huh-7 [2]): 1.453
- Activity (Hepatitis C virus): 33%

Compound: CCCCCCCCNc1nc(=O)c2c(nc(Br)n2Cc2ccccc2)c(=O)[nH]1
- Activity (Huh-7 [1]): 83%
- Selectivity index (Huh-7 [2]): 1.06
- Selectivity index (HepG2 [3]): 34
- EC50 (Hepatitis B virus [4]): 1.7 µM
- EC90 (Hepatitis B virus [4]): 6.9 µM
- EC50 (Hepatitis B virus [5]): 8.4 µM
- EC90 (Hepatitis B virus [5]): 28 µM
- CC50 (HepG2 [6]): 286 µM
- Selectivity index (HepG2 [7]): 168
- Activity (Hepatitis C virus): 78%

Compound: CCCCCCCCCCNc1nc(=O)c2c(nc(Br)n2Cc2ccc(OC)cc2)c(=O)[nH]1
- Activity (Huh-7 [1]): 32%
- Selectivity index (Huh-7 [2]): 0.604
- Activity (Hepatitis C virus): 53%

Compound: CCCCCCCCCCCCCCNc1nc(=O)c2c(nc(Br)n2Cc2ccc(OC)cc2)c(=O)[nH]1
- Activity (Huh-7 [1]): 34%
- Selectivity index (Huh-7 [2]): 0.532
- Activity (Hepatitis C virus): 64%

Compound: CCCCCCCCCCCCNc1nc(=O)c2c(nc(Br)n2Cc2ccc(OC)cc2)c(=O)[nH]1
- Activity (Huh-7 [1]): 47%
- Selectivity index (Huh-7 [2]): 1
- Activity (Hepatitis C virus): 47%

Compound: CCCCCCCCCCCCCCCCNc1nc(=O)c2c(nc(Br)n2Cc2ccc(OC)cc2)c(=O)[nH]1
- Activity (Huh-7 [1]): 3%
- Selectivity index (Huh-7 [2]): 0.043
- Activity (Hepatitis C virus): 70%

Compound: CCNc1nc(=O)c2c(nc(Br)n2Cc2ccc(OC)cc2)c(=O)[nH]1
- Activity (Huh-7 [1]): 65%
- Selectivity index (Huh-7 [2]): 1.912
- Activity (Hepatitis C virus): 34%

Compound: CCCCCCCCNc1nc(=O)c2c(nc(Br)n2Cc2ccc(OC)cc2)c(=O)[nH]1
- Activity (Huh-7 [1]): 69%
- Selectivity index (Huh-7 [2]): 2.155
- Activity (Hepatitis C virus): 32%
